Results as given in ChEMBL document CHEMBL1149150, “Novel 3-oxa lipoxin A4 analogues with enhanced chemical and metabolic stability have anti-inflammatory activity in vivo” (J Med Chem, 2004).

Experiments:
[1] = Half life period of compound was determined after peroral administration; format: ADME, organism-based; conditions: rat, in vivo, po
Procedure, shortened: (§1)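 Rats, n = 3 per route, dosed by iv injection at 3 mg/kg or oral gavage at 5 mg/kg. Plasma analysed by LC/MS–MS with LXA₄ as internal standard on a C18 column (10–80% gradient over 2 min). For methyl ester dosing, the plasma acid formed by hydrolysis was the analyte quantified. Outputs: T1/2, clearance, AUCall, Cmax, Tmax, F.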

[2] = Half life period of compound was determined at a dose of 3 mg/kg by intravenous administration; format: ADME, organism-based; parameters: dose 3 mg/kg, route intravenous; conditions: rat, in vivo; procedure, shortened: as §1
[3] = Tmax was measured in rats after peroral administration at 5 mg/kg; format: ADME, organism-based; parameters: dose 5 mg/kg, route oral; conditions: rat, in vivo, po; procedure, shortened: as §1
[4] = tested on: Rattus norvegicus; experiment: Compound clearance in rats was measured after intravenous administration at 3 mg/kg; format: ADME, organism-based; parameters: dose 3 mg/kg, route intravenous; conditions: in vivo; procedure, shortened: as §1
[5] = Bioavailability value of compound in rats was determined after peroral administration; format: ADME, organism-based; conditions: rat, in vivo, po; procedure, shortened: as §1
[6] = Area under curve after intravenous administration at 3 mg/kg; format: ADME, organism-based; parameters: dose 3 mg/kg, route intravenous; conditions: rat, in vivo; procedure, shortened: as §1
[7] = Half life period of compound was determined after intravenous administration at 2 mg/kg; format: ADME, organism-based, Canis lupus familiaris; parameters: dose 2 mg/kg, route intravenous; conditions: dog, in vivo
Procedure, shortened: (§2)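 Dogs dosed iv at 2 mg/kg or orally at 2 mg/kg. Plasma parameters derived were half-life, Cmax, Tmax and oral bioavailability (F).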

[8] = Bioavailability of compound in dog was determined after peroral administration; format: ADME, organism-based, Canis lupus familiaris; conditions: in vivo, po; procedure, shortened: as §2
[9] = Half life period of compound was determined after peroral administration at 2 mg/kg; format: ADME, organism-based, Canis lupus familiaris; parameters: dose 2 mg/kg, route oral; conditions: dog, in vivo, po; procedure, shortened: as §2
[10] = F value of compound in rats was determined after peroral administration; format: ADME, organism-based; conditions: rat, in vivo, po; procedure, shortened: as §1
[11] = tested on: Mus sp.; experiment: (§3) Inhibition of the edema formation by compound was determined in mice; format: functional, organism-based
Procedure, shortened: (§4)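 Mice given ionophore on the ear with topical coapplication of compound at 100, 300 and 600 µg/cm², vehicle and ionophore controls alongside. Euthanized at 24 h. Ear weight taken as edema. Peroxidase (granulocytes) and elastase (neutrophils) activities measured in ear homogenates. N = 8–10 mice per group, mean ± SEM.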

[12] = Oral bioavailability in rat; format: ADME, organism-based; conditions: in vivo; procedure, shortened: as §1
[13] = tested on: Mus musculus; experiment: as §3; format: functional, organism-based; procedure, shortened: as §4

half-life [1] | half-life [2] | Tmax [3] | Cl [4] | bioavailability [5] | AUC [6] | half-life [7] | bioavailability [8] | half-life [9] | bioavailability [10] | bioavailability [12] | IC50 [13] | SMILES | ED50 [11]
1.1 h | 0.2 h | 1 h | 28 mL/min/kg | 13% | 1800 ng·h/mL |  |  |  |  |  |  | O=C(O)CCCC(O)C(O)/C=C/C=C/C=C/C=C/[C@H](O)COc1ccc(F)cc1 (single isomer, unassigned) | 
0.5 h | 0.3 h | 0.5 h | 51 mL/min/kg |  | 1000 ng·h/mL |  |  |  |  | 12% |  | COC(=O)CCCC(O)C(O)/C=C/C=C/C=C/C=C/[C@H](O)COc1ccc(F)cc1 (single isomer, unassigned) | 
1.1 h | 1.3 h | 0.5 h | 50 mL/min/kg |  | 1000 ng·h/mL |  |  |  |  | 4% | < 300 ug cm**-2 | O=C(O)COC[C@H](O)[C@H](O)/C=C/C=C/C=C/C=C/[C@H](O)COc1ccc(F)cc1 | 

The next lines start with the compound.

SMILES | half-life [1] | half-life [2] | Tmax [3] | Cl [4] | bioavailability [5] | AUC [6] | half-life [7] | bioavailability [8] | half-life [9] | bioavailability [10] | bioavailability [12] | IC50 [13] | ED50 [11]
O=C(O)COC[C@H](O)[C@H](O)/C=C/C=C/C#C/C=C/[C@H](O)COc1ccc(F)cc1 | 2.2 h | 2.3 h | 1.3 h | 7 mL/min/kg |  | 7000 ng·h/mL | 2.7 h | 40% | 3.2 h | 14% |  |  | < 300 µg/cm²
O=C(O)CCC[C@H](O)[C@H](O)/C=C/C=C/C#C/C=C/[C@@H](O)COc1ccc(F)cc1 | 1.8 h | 0.1 h | 0.5 h | 58 mL/min/kg |  | 900 ng·h/mL |  |  |  |  | 28% |  | 
